# Measurements as given in paper PMC9671271 (ACS infectious diseases, 2022).
# What was measured:
# C. albicans cells [1] = test: Propidium iodide membrane permeability assay, confocal microscopy, yeast form; assay type: cell-based, Candida albicans SC5314; details: for membrane disruption (PI leakage): 12.5 μM Hist-5, 7.5 μM PI, 5 min, RT, PPB
# C. albicans cells [2] = details: acid form of ZQ; stated as known, no reference given; cited from earlier work
# C. albicans = test: Two-dimensional broth microdilution checkerboard assay; assay type: cell-based, Candida albicans SC5314
# C. albicans hyphae = test: Propidium iodide membrane permeability assay, hyphal form; assay type: cell-based, Candida albicans SC5314
# Procedure, shortened: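 Colony from YPD agar (30 °C, 24 h) grown 24 h in SD+ at 30 °C, 200 rpm, then diluted to OD600 0.1 in SD+ with 12.5 mM N-acetylglucosamine and grown 24 h at 37 °C, 200 rpm. Cells pelleted and resuspended in PPB pH 7.4, then given 12.5 μM test peptide, 7.5 μM PI, ± ZnCl2 (0.5, 1, 2 eq). Confocal imaging at 5 min, RT; PI excitation 488 nm, emission 600–700 nm.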
# [3] = Circular dichroism titration for Zn-induced dimerization/aggregation; assay type: physicochemical; details: CD, 0-50 μM Hist-5 with 250 μM ZnCl2, PPB (198 nm) or 98% TFE (222 nm), 25 °C; ellipticity linear up to 50 μM
molecule,measurement,setting,value
"O=C(O)CN(CCN(CC(=O)O)CC(=O)O)CC(=O)O [EDTA, ethylenediaminetetraacetic acid]",PI uptake into the cytosol,"C. albicans cells [1]; cells treated with EDTA and PI only, no peptide (Figure S14)",not observed
"Cc1ccc(S(=O)(=O)Nc2cc(OCC(=O)O)cc3ccc(C)nc23)cc1 [ZQ, 2-methyl-8-(toluene-p-sulfonamido)-6-quinolyloxyacetic acid]",membrane permeability,C. albicans cells [2],poor membrane permeability
"DSHAKRHHGYKRKFHEKHHSHRGY [Hist-5, Histatin-5]",effect of Zn^2+ on fungicidal activity,C. albicans; Zn^2+ concentration surpassing the Hist-5 concentration (Figure S9),switched from promoting Hist-5 fungicidal activity to inhibiting it
same,effect of Zn^2+ supplementation on peptide activity,"C. albicans; sub-inhibitory concentrations of Hist-5, strongest at 1:2 Zn^2+ to peptide (Figure S9)",increase in peptide activity
same,membrane disruption (PI leakage),C. albicans cells [1]; no added Zn^2+,allows leakage of PI into the cytosol
same,membrane disruption (PI leakage),C. albicans cells [1]; one or more molar equivalents of Zn^2+,did not cause dye leakage
same,membrane disruption (PI leakage),C. albicans cells [1]; submolar equivalents of Zn^2+,internalization of PI
same,membrane activity on hyphae (PI leakage),"C. albicans hyphae; 12.5 μM Hist-5, 7.5 μM PI, with Zn^2+ supplementation",protective effect against Hist-5-induced membrane disruption
same,membrane activity on hyphae (PI leakage),"C. albicans hyphae; 12.5 μM Hist-5 alone, 7.5 μM PI, 5 min, RT, PPB",able to permeabilize the cell membrane
same,Zn-induced peptide dimerization/aggregation,[3],dimerization/aggregation is not occurring
